pEC50: −log10 of the molar value. Some results are limits rather than exact numbers.

Test system in the first data set: not listed separately
As to the kind of experiment: Cytotoxicity against human CEM cells. As to conditions: CEM (CCRF-CEM) cells. The class given is cell-based.
With `Nc1ncnc2c1c1c(=O)[nH]c(S)nc1n2[C@@H]1O[C@H](CO)[C@@H](O)[C@H]1O`, it took 8.2 µM to reach half-maximal cytotoxicity (CC50).

Consider `C[C@@]1(O)[C@H](O)[C@@H](CO)O[C@H]1n1c2ncnc(N)c2c2c(=O)[nH]c(S)nc21`, for which the CC50 (usually the concentration that lowers cell viability or growth by half) is over 100 µM.

`C[C@@]1(O)[C@H](O)[C@@H](CO)O[C@H]1n1c2ncnc(N)c2c2c(N)ncnc21` yielded a CC50 of over 100 µM.

Take `Nc1nc2c(c(=O)[nH]1)c1c(N)ncnc1n2[C@@H]1O[C@H](CO)[C@@H](O)[C@H]1O`: the CC50 was 20.2 µM.

`C[C@@]1(O)[C@H](O)[C@@H](CO)O[C@H]1n1c2ncnc(N)c2c2c(=O)[nH]c(N)nc21` yielded a CC50 of 36.5 µM.

`C[C@@]1(O)[C@H](O)[C@@H](CO)O[C@H]1n1c2ncnc(N)c2c2c(=O)[nH]c(=O)[nH]c21` yielded a CC50 of over 100 µM.

`Nc1ncnc2c1c1c(N)ncnc1n2[C@@H]1O[C@H](CO)[C@@H](O)[C@H]1O` had a CC50 of 29.5 µM.

Regarding `Cc1cn([C@H]2C[C@H](N=[N+]=[N-])[C@@H](CO)O2)c(=O)[nH]c1=O` [ZIDOVUDINE], the CC50 turned out to be 14.3 µM.

Test system in a further data set: not listed separately
Put plainly: Cytotoxicity against human PBMC. Format: cell-based.
Details: not given
`Nc1ncnc2c1c1c(=O)[nH]c(S)nc1n2[C@@H]1O[C@H](CO)[C@@H](O)[C@H]1O` displayed a cytotoxic concentration (CC50) of 2.9 µM.

Consider `C[C@@]1(O)[C@H](O)[C@@H](CO)O[C@H]1n1c2ncnc(N)c2c2c(=O)[nH]c(S)nc21`, for which the CC50 was over 100 µM.

For the compound `C[C@@]1(O)[C@H](O)[C@@H](CO)O[C@H]1n1c2ncnc(N)c2c2c(N)ncnc21`, the CC50 was over 100 µM.

`Nc1nc2c(c(=O)[nH]1)c1c(N)ncnc1n2[C@@H]1O[C@H](CO)[C@@H](O)[C@H]1O`: the CC50 came out at 3.1 µM.

For the compound `C[C@@]1(O)[C@H](O)[C@@H](CO)O[C@H]1n1c2ncnc(N)c2c2c(=O)[nH]c(N)nc21`, the CC50 is 92.1 µM.

In the case of `C[C@@]1(O)[C@H](O)[C@@H](CO)O[C@H]1n1c2ncnc(N)c2c2c(=O)[nH]c(=O)[nH]c21`, the CC50 is over 100 µM.

Regarding `Nc1ncnc2c1c1c(N)ncnc1n2[C@@H]1O[C@H](CO)[C@@H](O)[C@H]1O`, the CC50 turned out to be 53.8 µM.

Compound `Cc1cn([C@H]2C[C@H](N=[N+]=[N-])[C@@H](CO)O2)c(=O)[nH]c1=O` [ZIDOVUDINE] gave a CC50 of over 100 µM.

Test system in a further data set: not listed separately
As to the kind of experiment: Cytotoxicity against human HuH7 cells assessed as reduction in rRNA levels at 120 hrs by RT-PCR analysis. The class given is cell-based, Huh-7.
Details: not given
`Nc1ncnc2c1c1c(=O)[nH]c(S)nc1n2[C@@H]1O[C@H](CO)[C@@H](O)[C@H]1O`: the CC50 at 120 h was over 10 µM.

Consider `C[C@@]1(O)[C@H](O)[C@@H](CO)O[C@H]1n1c2ncnc(N)c2c2c(=O)[nH]c(S)nc21`, for which the CC50 at 120 h was over 10 µM.

With `C[C@@]1(O)[C@H](O)[C@@H](CO)O[C@H]1n1c2ncnc(N)c2c2c(N)ncnc21`, the CC50 at 120 h is over 10 µM.

As for `Nc1nc2c(c(=O)[nH]1)c1c(N)ncnc1n2[C@@H]1O[C@H](CO)[C@@H](O)[C@H]1O`, the CC50 at 120 h is under 10 µM.

Consider `C[C@@]1(O)[C@H](O)[C@@H](CO)O[C@H]1n1c2ncnc(N)c2c2c(=O)[nH]c(N)nc21`, for which the CC50 at 120 h amounted to 3 µM.

For the compound `CCOC(=O)[C@H](C)NP(=O)(OC[C@H]1O[C@@H](n2c3ncnc(N)c3c3c(N)ncnc32)[C@](C)(O)[C@@H]1O)Oc1ccccc1` (stereo partly specified), the CC50 at 120 h is over 10 µM.

As for `C[C@@]1(O)[C@H](O)[C@@H](CO)O[C@H]1n1c2ncnc(N)c2c2c(=O)[nH]c(=O)[nH]c21`, the CC50 at 120 h is over 10 µM.

Take `Nc1ncnc2c1c1c(N)ncnc1n2[C@@H]1O[C@H](CO)[C@@H](O)[C@H]1O`: the CC50 at 120 h is over 10 µM.

Take `Cc1cn([C@H]2C[C@H](N=[N+]=[N-])[C@@H](CO)O2)c(=O)[nH]c1=O` [ZIDOVUDINE]: the CC50 at 120 h is over 10 µM.

Another data set has as its system Human immunodeficiency virus 1. As to the kind of experiment: Antiviral activity against Human immunodeficiency virus 1 LAI infected in human PBMC. The class given is functional, organism-based. As to conditions: Human immunodeficiency virus 1, M:B_Lai. The gist of the method:
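HIV-1 LAI replication in primary human peripheral blood mononuclear cells, with AZT as positive control.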
Turning to `Nc1ncnc2c1c1c(=O)[nH]c(S)nc1n2[C@@H]1O[C@H](CO)[C@@H](O)[C@H]1O`, the pEC50 (usually −log10 of the EC50, conventionally taken in molar units) was 5.02 and the 90% effect level (EC90) was put at 30.2 µM.

On to `C[C@@]1(O)[C@H](O)[C@@H](CO)O[C@H]1n1c2ncnc(N)c2c2c(=O)[nH]c(S)nc21`, for which the pEC50 was under 4.00 and the EC90 (in general, the concentration needed for an effect of 90%) was over 100 µM.

Compound `C[C@@]1(O)[C@H](O)[C@@H](CO)O[C@H]1n1c2ncnc(N)c2c2c(N)ncnc21` gave a pEC50 of at most 4.00 and an EC90 of at least 100 µM.

`Nc1nc2c(c(=O)[nH]1)c1c(N)ncnc1n2[C@@H]1O[C@H](CO)[C@@H](O)[C@H]1O` had a negative logarithm of the EC50 (pEC50) of 5.03 and an EC90 of 24 µM.

In turn, `C[C@@]1(O)[C@H](O)[C@@H](CO)O[C@H]1n1c2ncnc(N)c2c2c(=O)[nH]c(N)nc21` gave a pEC50 of 5.48 and a concentration for an effect of 90% (EC90) of over 100 µM.

`C[C@@]1(O)[C@H](O)[C@@H](CO)O[C@H]1n1c2ncnc(N)c2c2c(=O)[nH]c(=O)[nH]c21` showed a pEC50 of under 4.00 and an EC90 of over 100 µM.

The compound `Nc1ncnc2c1c1c(N)ncnc1n2[C@@H]1O[C@H](CO)[C@@H](O)[C@H]1O` gave a pEC50 of under 4.00 and an EC90 of over 100 µM.

For the compound `Cc1cn([C@H]2C[C@H](N=[N+]=[N-])[C@@H](CO)O2)c(=O)[nH]c1=O` [ZIDOVUDINE], it took 0.028 µM to reach the 90% level (EC90).

Test system in the next data set: not listed separately
As to the kind of experiment: Cytotoxicity against African green monkey Vero cells. Format: cell-based. As to conditions: chlorocebus sabaeus.
`Nc1ncnc2c1c1c(=O)[nH]c(S)nc1n2[C@@H]1O[C@H](CO)[C@@H](O)[C@H]1O` showed a CC50 of 43.1 µM.

In turn, `C[C@@]1(O)[C@H](O)[C@@H](CO)O[C@H]1n1c2ncnc(N)c2c2c(=O)[nH]c(S)nc21` had a CC50 of over 100 µM.

Compound `C[C@@]1(O)[C@H](O)[C@@H](CO)O[C@H]1n1c2ncnc(N)c2c2c(N)ncnc21` gave a CC50 of over 100 µM.

As to `Nc1nc2c(c(=O)[nH]1)c1c(N)ncnc1n2[C@@H]1O[C@H](CO)[C@@H](O)[C@H]1O`, it took 63.1 µM to reach half-maximal cytotoxicity (CC50).

As for `C[C@@]1(O)[C@H](O)[C@@H](CO)O[C@H]1n1c2ncnc(N)c2c2c(=O)[nH]c(N)nc21`, the CC50 was over 100 µM.

Regarding `C[C@@]1(O)[C@H](O)[C@@H](CO)O[C@H]1n1c2ncnc(N)c2c2c(=O)[nH]c(=O)[nH]c21`, the CC50 was over 100 µM.

Consider `Nc1ncnc2c1c1c(N)ncnc1n2[C@@H]1O[C@H](CO)[C@@H](O)[C@H]1O`, for which half-maximal cytotoxicity (CC50) was put at 82.5 µM.

Regarding `Cc1cn([C@H]2C[C@H](N=[N+]=[N-])[C@@H](CO)O2)c(=O)[nH]c1=O` [ZIDOVUDINE], the CC50 came out at 53 µM.

For the next data set, the system named is Hepatitis C virus. As to the kind of experiment: Antiviral activity against Hepatitis C virus infected in human HuH7 cells. Format: functional, organism-based, Hepacivirus hominis. Particulars: Huh-7. The gist of the method:
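Subgenomic HCV replicon in Huh7 cells; HCV RNA extracted and amplified to measure inhibition of replication, with cytotoxicity determined in the same cells at the same time.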
`Nc1ncnc2c1c1c(=O)[nH]c(S)nc1n2[C@@H]1O[C@H](CO)[C@@H](O)[C@H]1O`: the negative logarithm of the EC50 (pEC50) was under 5.00 and the EC90 was over 10 µM.

Compound `C[C@@]1(O)[C@H](O)[C@@H](CO)O[C@H]1n1c2ncnc(N)c2c2c(=O)[nH]c(S)nc21` gave a pEC50 of under 5.00 and an EC90 of over 10 µM.

`C[C@@]1(O)[C@H](O)[C@@H](CO)O[C@H]1n1c2ncnc(N)c2c2c(N)ncnc21` showed a negative logarithm of the EC50 (pEC50) of under 5.00 and an EC90 of over 10 µM.

For `Nc1nc2c(c(=O)[nH]1)c1c(N)ncnc1n2[C@@H]1O[C@H](CO)[C@@H](O)[C@H]1O`, the pEC50 was 5.52 and the EC90 came out at 22.5 µM.

Compound `C[C@@]1(O)[C@H](O)[C@@H](CO)O[C@H]1n1c2ncnc(N)c2c2c(=O)[nH]c(N)nc21` showed a pEC50 of 5.52 and a concentration for an effect of 90% (EC90) of 17.9 µM.

As to `CCOC(=O)[C@H](C)NP(=O)(OC[C@H]1O[C@@H](n2c3ncnc(N)c3c3c(N)ncnc32)[C@](C)(O)[C@@H]1O)Oc1ccccc1` (stereo partly specified), the pEC50 was under 5.00 and the EC90 is over 10 µM.

In turn, `C[C@@]1(O)[C@H](O)[C@@H](CO)O[C@H]1n1c2ncnc(N)c2c2c(=O)[nH]c(=O)[nH]c21` showed a pEC50 of under 5.00 and an EC90 of over 10 µM.

Turning to `Nc1ncnc2c1c1c(N)ncnc1n2[C@@H]1O[C@H](CO)[C@@H](O)[C@H]1O`, the pEC50 was under 5.00 and the EC90 was over 10 µM.

Compound `Cc1cn([C@H]2C[C@H](N=[N+]=[N-])[C@@H](CO)O2)c(=O)[nH]c1=O` [ZIDOVUDINE] gave a pEC50 of under 5.00 and an EC90 of over 10 µM.

The record behind these values is ChEMBL document CHEMBL2380249, “Synthesis and evaluation of Janus type nucleosides as potential HCV NS5B polymerase inhibitors” (Bioorg Med Chem Lett, 2013).
